Laboratory results as given in ChEMBL document CHEMBL1154606 (J Med Chem, 2009).
Where a SMILES comes first, the peptide text is derived from it. [ ]: non-standard residue; d: D form. NMeF = CN[C@@H](Cc1ccccc1)C(=O)O

Assays:
Neuromedin-K receptor [1] = biological target: T1, Neuromedin-K receptor (Homo sapiens, UniProt P29371); experiment: Agonist activity at human NK3 receptor expressed in cells assessed as accumulation of [3H]inositol phosphate; type: functional, cell-based
T1 sequence (P29371 whole entry): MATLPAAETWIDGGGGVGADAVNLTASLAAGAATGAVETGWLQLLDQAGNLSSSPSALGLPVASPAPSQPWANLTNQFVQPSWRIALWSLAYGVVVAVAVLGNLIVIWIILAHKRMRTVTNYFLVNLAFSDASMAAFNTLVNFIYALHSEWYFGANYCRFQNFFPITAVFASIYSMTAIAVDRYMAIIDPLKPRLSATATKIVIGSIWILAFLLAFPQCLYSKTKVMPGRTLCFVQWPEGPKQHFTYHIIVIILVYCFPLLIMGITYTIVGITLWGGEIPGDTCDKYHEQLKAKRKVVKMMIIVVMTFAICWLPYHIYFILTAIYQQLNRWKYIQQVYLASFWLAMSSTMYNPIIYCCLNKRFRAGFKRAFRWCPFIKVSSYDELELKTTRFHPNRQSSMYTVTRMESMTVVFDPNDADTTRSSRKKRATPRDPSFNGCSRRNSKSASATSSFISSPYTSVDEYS
How it was run: (§1)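 At 48 h, preincubated 10 min at RT in HBSS/20 mM HEPES pH 7.4 with 8 mM LiCl, then stimulated with [MePhe⁷]NKB (0.1 nM–10 μM) for 45 min at 37 °C. Inositol phosphates were extracted with formic acid, captured on yttrium silicate beads and counted. EC50 and Hill slope were derived.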

Neuromedin-K receptor [2] = biological target: T1, Neuromedin-K receptor; experiment: Binding affinity to human NK3 receptor
Neuromedin-K receptor [3] = biological target: T2, Neuromedin-K receptor (Cavia porcellus, UniProt P30098); experiment: Agonist activity at guinea pig NK3 receptor expressed in cells assessed as accumulation of [3H]inositol phosphate; type: functional, cell-based; how it was run: as §1
T2 sequence (P30098 whole entry): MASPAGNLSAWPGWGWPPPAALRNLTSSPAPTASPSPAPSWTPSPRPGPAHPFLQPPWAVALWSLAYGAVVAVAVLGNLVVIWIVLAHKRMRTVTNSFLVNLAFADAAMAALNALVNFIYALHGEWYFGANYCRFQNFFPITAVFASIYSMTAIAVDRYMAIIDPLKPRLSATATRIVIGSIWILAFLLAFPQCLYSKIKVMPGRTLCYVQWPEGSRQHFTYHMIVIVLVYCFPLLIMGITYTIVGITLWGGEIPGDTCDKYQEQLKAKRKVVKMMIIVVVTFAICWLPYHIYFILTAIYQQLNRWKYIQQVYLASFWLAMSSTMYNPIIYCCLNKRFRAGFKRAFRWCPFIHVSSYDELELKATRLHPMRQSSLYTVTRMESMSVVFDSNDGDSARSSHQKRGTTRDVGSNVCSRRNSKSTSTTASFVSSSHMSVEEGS

Substance-K receptor [4] = biological target: T3, Substance-K receptor (Homo sapiens, UniProt P21452); experiment: Binding affinity to human NK2 receptor
T3 sequence (P21452 whole entry): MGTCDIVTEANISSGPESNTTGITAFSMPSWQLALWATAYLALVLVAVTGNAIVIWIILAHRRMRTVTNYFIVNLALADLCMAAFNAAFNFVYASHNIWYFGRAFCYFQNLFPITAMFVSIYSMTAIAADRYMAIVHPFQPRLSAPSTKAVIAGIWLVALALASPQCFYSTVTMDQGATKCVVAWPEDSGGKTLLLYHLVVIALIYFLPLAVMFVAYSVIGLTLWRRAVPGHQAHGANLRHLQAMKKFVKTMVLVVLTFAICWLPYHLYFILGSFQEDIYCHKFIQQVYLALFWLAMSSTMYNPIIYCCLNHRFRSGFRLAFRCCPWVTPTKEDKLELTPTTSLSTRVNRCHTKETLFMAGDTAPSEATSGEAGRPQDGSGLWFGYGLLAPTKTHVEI

Neuromedin-K receptor [5] = biological target: T1, Neuromedin-K receptor; experiment: Displacement of [3H]osanetant from human recombinant NK3 receptor expressed in HEK293 cells; type: cell-based
How it was run: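 Membranes from transiently transfected HEK293 cells (5 μg protein/well) in 50 mM Tris-HCl, 4 mM MnCl2, 1 μM phosphoramidon, 0.1% BSA, pH 7.4. […] Nonspecific binding defined with 10 μM competitor. Filtered on GF/C. Ki by Cheng-Prusoff; three experiments in duplicate.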

Substance-K receptor [6] = biological target: T3, Substance-K receptor; experiment: Displacement of [3H]SR48968 from human recombinant NK2 receptor expressed in HEK293 cells; type: cell-based
How it was run: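 hNK2 membranes from transient HEK293 (2.5 μg protein/well) in 50 mM Tris-HCl, 3 mM MnCl2, 4 μg/mL chymostatin, 0.04% BSA, pH 7.4. Incubated with 0.32 nM [³H]SR 48968 plus 10 inhibitor concentrations (0.0003–10 μM) for 75 min at RT. Ki by Cheng-Prusoff; three experiments in duplicate.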

Neuromedin-K receptor [7] = biological target: T2, Neuromedin-K receptor; experiment: Displacement of [3H]osanetant from guinea pig recombinant NK3 receptor expressed in HEK293 cells; type: cell-based
How it was run: (§2)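 Membranes from transiently transfected HEK293 cells (5 μg protein/well) in 50 mM Tris-HCl, 4 mM MnCl2, 1 μM phosphoramidon, 0.1% BSA, pH 7.4. Nonspecific binding defined with 10 μM competitor. Filtered on GF/C. Ki by Cheng-Prusoff; three experiments in duplicate.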

Neuromedin-K receptor [8] = biological target: T1, Neuromedin-K receptor; experiment: Antagonist activity at wild type human NK3 receptor expressed in HEK293 cells assessed as inhibition of [MePhe7]NKB-induced accumulation of [3H]inositol phosphate; type: functional, cell-based; conditions: read-out: pA2 (converted)
How it was run: (§3)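 HEK293 cells transiently transfected with NK3 receptor, labeled with myo-[³H]-inositol and assayed 48 h post-transfection in HBSS/HEPES pH 7.4 with 8 mM LiCl. Fixed antagonist concentrations were preincubated 20 min at 37 °C, then [MePhe⁷]NKB (0.1 nM–10 μM) was added for 45 min at 37 °C. [³H]IP was captured on yttrium silicate beads. Agonist EC50 shifts gave dose ratios for Schild regression. Six curves from three transfections.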

Substance-P receptor = Substance-P receptor (Homo sapiens, UniProt P25103); experiment: Displacement of [3H]substance P from human recombinant NK1 receptor expressed in HEK293 cells; type: cell-based
How it was run: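 hNK1 membranes from transient HEK293 (2.5 μg protein/well) in 50 mM HEPES, 3 mM MnCl2, 2 μM phosphoramidon, 16.8 μM leupeptin, 0.04% BSA, pH 7.4. Incubated with 0.6 nM [³H]substance P plus 10 inhibitor concentrations (0.0003–10 μM) for 75 min at RT. Nonspecific binding defined with 10 μM CP-96,345. Ki by Cheng-Prusoff; three experiments in duplicate.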

Neuromedin-K receptor [9] = biological target: T4, Neuromedin-K receptor (Cavia porcellus, UniProt P30098); experiment: Displacement of [3H]osanetant from guinea pig recombinant NK3 receptor A1142.58T expressed in HEK293 cells; type: cell-based; how it was run: as §2
Neuromedin-K receptor [10] = biological target: T4, Neuromedin-K receptor; experiment: Antagonist activity at […] guinea pig NK3 receptor A1142.58T mutant expressed in HEK293 cells assessed as inhibition of [MePhe7]NKB-induced accumulation of [3H]inositol phosphate; type: functional, cell-based; how it was run: as §3
[11] = biological target: T5, Neuromedin-K receptor (Cavia porcellus) (UniProt P30098); conditions: HEK293
T5 sequence (whole entry): T2 sequence (P30098 whole entry)

[12] = test system: Neurokinin 3 receptor (Cavia porcellus); experiment: Equilibrium binding affinity to guinea pig NK3 receptor A1142.58T mutant expressed in HEK293 cells
[13] = biological target: T6, Neuromedin-K receptor (Homo sapiens) (UniProt P29371); conditions: HEK293
T6 sequence (whole entry): T1 sequence (P29371 whole entry)

[14] = biological target: T6, Neuromedin-K receptor (Homo sapiens); conditions: HEK293; remark: listed apart in the source
[15] = biological target: T5, Neuromedin-K receptor (Cavia porcellus); conditions: HEK293; remark: listed apart in the source
Neuromedin-K receptor [16] = biological target: T2, Neuromedin-K receptor; experiment: Antagonist activity at wild type guinea pig NK3 receptor expressed in HEK293 cells assessed as inhibition of [MePhe7]NKB-induced accumulation of [3H]inositol phosphate; type: functional, cell-based; conditions: read-out: pA2 (converted); how it was run: as §3

Sequence of Substance-P receptor (P25103 whole entry): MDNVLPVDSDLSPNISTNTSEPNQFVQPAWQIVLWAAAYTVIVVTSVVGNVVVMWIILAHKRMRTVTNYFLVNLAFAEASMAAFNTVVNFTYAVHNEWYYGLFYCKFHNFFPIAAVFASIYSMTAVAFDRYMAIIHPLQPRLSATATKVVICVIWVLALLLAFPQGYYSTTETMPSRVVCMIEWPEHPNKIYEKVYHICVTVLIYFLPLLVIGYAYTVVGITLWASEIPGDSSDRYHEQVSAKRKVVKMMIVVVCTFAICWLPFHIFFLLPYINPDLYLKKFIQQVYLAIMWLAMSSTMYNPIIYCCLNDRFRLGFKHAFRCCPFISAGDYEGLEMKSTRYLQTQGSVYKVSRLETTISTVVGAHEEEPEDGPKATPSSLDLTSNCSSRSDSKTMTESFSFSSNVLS

| EC50 (Neuromedin-K receptor [1]) | Ki (Neuromedin-K receptor [2]) | EC50 (Neuromedin-K receptor [3]) | Ki (Substance-K receptor [4]) | Ki (Neuromedin-K receptor [5]) | Ki (Substance-K receptor [6]) | Ki (Neuromedin-K receptor [7]) | Kb (Neuromedin-K receptor [8]) | Ki (Substance-P receptor) | Ki (Neuromedin-K receptor [9]) | pA2 (Neuromedin-K receptor [10]) | T1/2 [11] | T1/2 [13] | T1/2 [14] | T1/2 [15] | Kb (Neuromedin-K receptor [16]) | Compound | Kd [12] |
| --- | --- | --- | --- | --- | --- | --- | --- | --- | --- | --- | --- | --- | --- | --- | --- | --- | --- |
| 0.6 nM | 0.3 nM | 0.6 nM | 1600 nM | – | – | – | – | – | – | – | – | – | – | – | – | CSCC[C@H](NC(=O)[C@H](CC(C)C)NC(=O)CNC(=O)[C@H](Cc1ccccc1)N(C)C(=O)[C@H](Cc1ccccc1)NC(=O)[C@H](Cc1ccccc1)NC(=O)[C@H](CC(=O)O)NC(=O)[C@H](Cc1cnc[nH]1)NC(=O)[C@H](CCSC)NC(=O)[C@@H](N)CC(=O)O)C(N)=O (H-DMHDFF[NMeF]GLM-NH2) | – |
| – | – | – | – | 3.1 nM | 515 nM | 3.5 nM | 7.76 nM | 152 nM | 2.7 nM | 7.83 | – | – | – | – | – | CC(=O)N(C)C1CCN(CCC(C)(C(=O)N(C)Cc2ccc(F)c(C(F)(F)F)c2)c2ccc(Cl)c(Cl)c2)CC1 (stereo unspecified) | – |
| – | – | – | – | 0.8 nM | 109 nM | 1.6 nM | 8.91 nM | 182 nM | 1.8 nM | 7.96 | – | – | – | – | – | CN(Cc1ccc(F)c(C(F)(F)F)c1)C(=O)C(C)(CCN1CCC(N2CCCC2=O)CC1)c1ccc(Cl)c(Cl)c1 (stereo unspecified) | – |
| – | – | – | – | – | – | – | – | – | – | – | 31.5 min | 10.1 min | 4.01 min | 10.2 min | – | CC(=O)N(C)C1(c2ccccc2)CCN(CCC[C@]2(c3ccc(Cl)c(Cl)c3)CCCN(C(=O)c3ccccc3)C2)CC1 [OSANETANT] | 0.08 nM |
| – | – | – | – | 10.4 nM | 953 nM | 8 nM | 18.2 nM | 70.9 nM | 11.9 nM | 7.53 | – | – | – | – | 24 nM | CC(=O)N(C)C1CCN(CCC(C)(C(=O)N(C)Cc2ccccc2Cl)c2ccc(Cl)c(Cl)c2)CC1 (stereo unspecified) | – |
